This is a sample that favours compounds with a hit; in the whole collection about 1.9% have one here.
DENV2 CPE rescue – inhibitors of DENV2 cytopathic effect; 350,000 tested, 1.7% active; DENV2-infected cells, cytopathic effect rescue, plate reader; CPE inhibition, % at 9.99 µM; in the data active means CPE inhibition above about 20%, passing the limit was not always enough; inconclusive means no clear call, values can overlap the other calls; tested in BHK-21 cells
PGC1a acetyl inh – modulators of PGC1a acetylation. 350,000 tested, 0.17% active. AID 651687. U2OS PGC1a acetylation, AlphaScreen anti-acetyl-lysine; with virally co-expressed GCN5 acetyltransferase. inhibition, % at 15.6 µM;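 active means every replicate shows inhibition of at least 40%; inconclusive means mean inhibition at least 40% but some replicate below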
XiGFP reactiv – reactivates the inactive X chromosome in mouse fibroblasts | XiGFP mouse fibroblasts, % GFP-positive cells imaging, 3 d; cells co-treated with 5-aza-dC sensitizer; scaled so ellipticine positive control = 100% | activation, % at 7.58 µM | 360,000 tested, 0.055% active | AID 743238;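 active means mean normalized replicate activation at least 10% and every replicate at or above 10%; inconclusive means only one of the two criteria met; inactive means mean below 10% and not all replicates reach 10%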
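Assay system – SV40-immortalized XiGFP fibroblast cells, line 68-5-11 · Buffer or medium – DMEM supplemented with 5-aza-dC as sensitizing agent · Dosing – one concentration, pinned · Benchmarks – positive control ellipticine, 6 µM final · Times – 3 days compound exposure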
F508del corr – CFTR F508del correction in bronchial cells | 350,000 tested, 0.36% active | CFBE cells, YFP halide quenching; stimulated with forskolin plus potentiator P3; % fluorescence drop versus neutral controls | activity (quench increase), % at 7.58 µM | AID 720511;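 active means mean added fluorescence quench of at least 8% versus neutral control, with both replicates also reaching 8%; inconclusive means only one of the mean or replicate conditions met; inactive means mean below 8% and not both replicates reaching 8%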;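 further: cells transiently co-express mutant CFTR-F508del with the halide-sensitive YFP; corrector assay measuring rescue of mutant channel to the surface after 24 h compound exposure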
FN deposition inh – fibronectin deposition inhibition; AH1F fibroblasts, Alexa488-fibronectin deposition fluorescence, overnight; inhibition, % at 12.6 µM; 350,000 tested, 0.086% active; AID 743247;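 active means mean inhibition across replicates of 30% or more, regardless of how many single replicates reach that level; inconclusive means mean under 30% yet at least half of replicates reach 30%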
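material = AH1F fibroblast monolayer depositing Alexa488-labelled fibronectin into matrix | amount = 10000 AH1F cells/well | buffer or medium = DMEM plus 2% serum, read in PBS | incubation = 1 h cell adhesion before compound, then overnight fibronectin incubation | detection = fluorescence at 485 nm excitation, 525 nm emission | evaluation = percent inhibition as loss of matrix-bound fibronectin fluorescence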
Cneo AK release – Cryptococcus neoformans lysis via adenylate kinase release; AID 651654; lysis activity, % at 15 µM; 360,000 tested, 0.2% active; C. neoformans lysis, adenylate kinase release luminescence, 4 h; normalised: neutral wells 0, clomiphene wells 100;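 active means mean lysis activity across replicates of at least 80%, whatever share of replicates individually reach that level; inactive means mean lysis activity below 80%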
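Signal: Adenylate kinase release luminescence | Assay system: Log-phase Cryptococcus neoformans yeast cells | Input: Cells at 5 × 10^6 per mL | Buffer or medium: Fresh YPD growth medium | Compound: Single dose | Schedule: Static 4 h at 37 °C with compound, 1 h detection | Controls: Clomiphene | Read-out: Luminescence rise reflecting yeast cell lysis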
Numbers stand for hits; 0 = inactive; ? = inconclusive; - = no result shown; ! = a repeat was not active.

SMILES	DENV2 CPE rescue	PGC1a acetyl inh	XiGFP reactiv	F508del corr	FN deposition inh	Cneo AK release
CCNC(=O)C[C@H]1CC[C@@H]2[C@H](COC[C@H](O)CN2Cc2ccc(Cl)c(Cl)c2)O1	81.9	0	0	0	0	0
COc1ccc2c3c(n(C)c2c1)[C@H](CO)N(CC1CCOCC1)CC31CCN(Cc2nccs2)CC1	0	-	0	0	-	-
S=P(N1CC1)(N1CC1)N1CC1	41.9	0	0	0	0	0
CC(=O)NS(=O)(=O)c1ccc(NC(=O)CSc2ccc(Cl)cc2)cc1	0	-	0	9.6	0	-
O=[N+]([O-])c1ccc(/C=N\N2CCN(c3ccc(Cl)cc3)CC2)cc1	-	0	-	-	-	0
C[C@@H](NC(=O)C[C@@H]1CC[C@H]2[C@@H](COC[C@@H](O)CN2C(=O)Nc2cc(Cl)cc(Cl)c2)O1)c1ccccc1	0	0	0	0	0	0
Cc1cc(/C=C\c2ccc3cc(N(C)C)ccc3[n+]2C)c(C)n1-c1ccccc1	-	67.6	-	-	-	0
O=C(NN1C(=O)NC2(CCCCC2)C1=O)c1cc(F)cc(F)c1	32.1	0	0	0	0	0
CO[C@H]1CN(C)C(=O)c2cc(NC(=O)Nc3cccc(F)c3)ccc2OC[C@H](C)N(C)C[C@H]1C	29	0	0	0	0	103
O=C(C[C@@H]1CC[C@@H]2[C@H](COC[C@@H](O)CN2Cc2ccccc2)O1)NCc1ccccc1Cl	33	0	0	0	0	0
O=C(Nc1ccccc1F)N1C[C@@H]2[C@H](c3ccccc31)[C@@H](CO)N2C(=O)c1ccc(F)cc1	0	0	0	0	-	0
C#CCNC(=O)C[C@@H]1C[C@@]2(C(=O)OC)CCCCC=C2N(CCC2=CCCCC2)C1=O	?	-	0	0	0	-
CC(C)c1ccc(/C=N/NC(=O)c2cc(-c3cccc([N+](=O)[O-])c3)n[nH]2)cc1	33.8	0	0	0	0	0
C[C@@H]1CCCCO[C@@H](CN(C)C(=O)Nc2ccc(C(F)(F)F)cc2)[C@@H](C)CN([C@H](C)CO)C(=O)c2cc(NS(=O)(=O)c3ccccc3)ccc2O1	21	0	0	0	0	0
CC(=O)Nc1ccc(-c2ccnc3c2CC(C(=O)Nc2ccccc2)O3)cc1 (stereo not drawn)	55.9	0	0	0	0	0
CC1(C)OC(=O)C2=C(CC(CCc3ccccc3)OC2CCc2ccccc2)O1 (stereo not drawn)	0	-	0	0	0	-
Cc1noc(C)c1S(=O)(=O)Nc1ccc2c(c1)C(=O)N([C@H](C)CO)C[C@H](C)[C@H](CN(C)S(=O)(=O)c1ccccc1)OCCCC[C@@H](C)O2	0	0	0	0	0	0
C/C=C/c1ccc2c(c1)O[C@@H](CN(C)C(=O)c1cccc(F)c1)[C@@H](C)CN([C@@H](C)CO)S2(=O)=O	?	0	0	0	-	0
Clc1ccc(CSc2nncn2-c2ccc3c(c2)OCCO3)cc1	0	0	0	11	0	0
Cc1ccc(S(=O)(=O)N(C)C[C@H]2Oc3cc(C#Cc4ccncc4)ccc3S(=O)(=O)N([C@@H](C)CO)C[C@@H]2C)cc1	0	0	0	0	0	0
C[C@@H]1CN([C@H](C)CO)C(=O)c2cc(NC(=O)CCCN(C)C)ccc2O[C@@H](C)CCCCO[C@@H]1CN(C)Cc1ccccc1	-	0	0	0	0	-
COc1cccc(-c2cccc(-c3nc(C(=O)NCC(F)(F)F)cc4c3[C@H](CCO)N([S@@](=O)C(C)(C)C)C4)c2)c1	0	0	0	11	0	0
C[C@H]1CN([C@@H](C)CO)C(=O)Cc2cc(NC(=O)c3ccncc3)ccc2O[C@@H]1CN(C)Cc1ccc(C(F)(F)F)cc1	0	0	0	0	0	0
COc1cccc(N2CCN(C(=O)c3ccc(CS(=O)c4ccc(Cl)cc4)o3)CC2)c1 (stereo not drawn)	0	-	0	8.4	0	0
COc1cc(C(=S)N2CCCCC2)ccc1OCC(=O)Nc1ccc(F)cc1	98	-	0	0	0	0
SMILES	DENV2 CPE rescue	PGC1a acetyl inh	XiGFP reactiv	F508del corr	FN deposition inh	Cneo AK release
C[C@H](CO)N1C[C@H](C)[C@H](CN(C)C(=O)NC2CCCCC2)OCCCC[C@H](C)Oc2ccc(NC(=O)C3CCCCC3)cc2C1=O	0	0	0	0	-	104
CCC(=O)N1C[C@H](C)[C@H](OC)CN(C)C(=O)c2ccc(NC(=O)c3ccc(F)cc3)cc2OC[C@H]1C	0	0	0	0	0	0
CCCN1[C@H](C(=O)NCCOC)[C@@H](CO)[C@@H]2Cn3c(ccc(-c4ccc(C(=O)N(C)C)cc4)c3=O)[C@@H]21	0	-	0	-	-	0
CO[C@H]1CN(C)C(=O)c2cc(NC(C)=O)ccc2OC[C@@H](C)N(Cc2ccccc2F)C[C@@H]1C	0	0	0	0	0	0
O=C(CC1S/C(=N/N=C/c2c[nH]c3ccccc23)NC1=O)Nc1ccccc1 (stereo not drawn)	20.3	?	0	-	0	-
Cc1ccc2nc(-c3cccc(Br)c3)c(Cc3ccsc3)n2c1	24	-	0	0	0	-
C[n+]1c(/C=C/c2ccc(O)cc2)ccc2ccccc21	0	0	0	0	0	0
CC(C)NC(=O)N1CCCCN2[C@H](C1)[C@H](c1ccc(C#CC3CC3)cc1)[C@@H]2CO	0	0	0	0	-	0
O=C(Nc1ccc2c(c1)OCO2)N[C@@H]1CC[C@@H](CCNC(=O)C2CC2)O[C@H]1CO	0	0	0	0	0	0
CC(C)NC(=O)N(C)C[C@@H]1OCCCC[C@@H](C)Oc2ccc(NC(=O)Nc3ccc(F)cc3)cc2C(=O)N([C@H](C)CO)C[C@@H]1C	47.5!	0	0	0	0	0
C[C@H](CO)N1C[C@H](C)[C@H](CN(C)C(=O)Nc2ccc(F)cc2)Oc2ccc(NC(=O)CCCCCC(=O)Nc3ccccc3N)cc2C1=O	0	0	0	0	-	-
COC(=O)[C@@]12C[C@@H](CC(=O)NCc3ccc(OC)c(OC)c3)C(=O)N(Cc3ccco3)C1=CCC(C)(C)C2	22	-	0	0	0	-
O=C(C[C@@H]1CC[C@@H]2[C@H](COC[C@H](O)CN2C(=O)c2ccc(F)cc2)O1)NCCCN1CCOCC1	0	0	0	0	0	0
CC(C)CCCN1CCN=C1Nc1ccccc1	26.7	-	0	0	0	0
CN1c2ccc(-c3cccc(C#N)c3)cc2[C@H]2[C@H](CCN2S(=O)(=O)c2ccccc2)[C@H]1CO	0	0	0	0	0	0
COc1ccc(-c2ccc3c(c2)[C@@H]2[C@@H](CCN2C(=O)c2ccc4c(c2)OCO4)[C@@H](CO)N3)cc1	74.2	0	0	0	0	0
CNC(=O)c1c(NC(=O)c2ccc(S(=O)(=O)N(C)c3ccccc3)cc2)sc2c1CCN(C(C)C)C2	96	-	0	0	0	-

Source: PubChem
